The results in this text go back to ChEMBL document CHEMBL1250525, “Structure-activity relationships in 1,4-benzodioxan-related compounds. 10. Novel α1-adrenoreceptor antagonists related to openphendioxan: synthesis, biological evaluation, and α1d computational study” (Bioorg Med Chem, 2010).

Assay [1] has as its target T1, Alpha-1A adrenergic receptor (Rattus norvegicus) (UniProt P43140).
T1 sequence (whole entry): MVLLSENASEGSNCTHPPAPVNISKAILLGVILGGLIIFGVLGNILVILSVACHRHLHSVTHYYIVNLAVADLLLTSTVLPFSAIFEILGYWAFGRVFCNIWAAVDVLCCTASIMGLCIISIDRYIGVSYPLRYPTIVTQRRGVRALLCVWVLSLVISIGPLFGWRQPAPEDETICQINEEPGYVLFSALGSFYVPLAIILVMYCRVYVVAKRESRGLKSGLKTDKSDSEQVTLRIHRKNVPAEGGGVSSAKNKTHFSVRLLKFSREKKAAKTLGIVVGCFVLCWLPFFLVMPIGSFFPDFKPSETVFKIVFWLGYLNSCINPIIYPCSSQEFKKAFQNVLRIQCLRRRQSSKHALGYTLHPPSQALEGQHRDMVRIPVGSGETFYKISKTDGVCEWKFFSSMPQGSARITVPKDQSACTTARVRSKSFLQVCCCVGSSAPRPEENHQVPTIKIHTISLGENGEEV
As to the kind of experiment: Antagonist activity at adrenergic alpha1A receptor in Wistar rat vas deference assessed as inhibition of (-)-noradrenaline-indcuced contraction. Format: functional. A digest of the protocol:
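Tissue in Tyrode with 0.1 µM cocaine, equilibrated 60 min with washes every 15 min, primed twice with 10 µM noradrenaline. A noradrenaline curve gave the basal response. Antagonist 30 min, then 30 min washing, then a new agonist curve.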

The target of assay [2] is T2, Alpha-1D adrenergic receptor (Rattus norvegicus) (UniProt P23944).
T2 sequence (whole entry): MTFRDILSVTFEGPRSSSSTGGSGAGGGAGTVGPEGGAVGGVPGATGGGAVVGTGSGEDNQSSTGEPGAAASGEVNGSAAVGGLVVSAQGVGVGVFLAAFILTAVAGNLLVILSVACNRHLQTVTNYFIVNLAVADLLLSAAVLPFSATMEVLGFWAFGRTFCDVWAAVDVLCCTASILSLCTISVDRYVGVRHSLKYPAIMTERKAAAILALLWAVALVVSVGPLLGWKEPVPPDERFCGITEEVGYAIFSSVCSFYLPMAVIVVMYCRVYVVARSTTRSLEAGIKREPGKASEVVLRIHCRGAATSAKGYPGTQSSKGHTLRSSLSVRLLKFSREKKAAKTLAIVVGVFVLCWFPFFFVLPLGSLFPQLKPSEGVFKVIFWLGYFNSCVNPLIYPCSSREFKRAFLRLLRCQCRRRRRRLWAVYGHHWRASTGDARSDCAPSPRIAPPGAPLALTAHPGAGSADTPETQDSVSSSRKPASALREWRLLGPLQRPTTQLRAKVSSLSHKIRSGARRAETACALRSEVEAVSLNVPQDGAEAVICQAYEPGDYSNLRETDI
As to the kind of experiment: Antagonist activity at adrenergic Alpha-1D receptor in Wistar rat thoracic aorta assessed as inhibition of (-)-noradrenaline-indcuced contraction. Format: functional, tissue-based.

Assay [3] has as its target T3, Alpha-1A adrenergic receptor (Homo sapiens, UniProt P35348).
T3 sequence (P35348 whole entry): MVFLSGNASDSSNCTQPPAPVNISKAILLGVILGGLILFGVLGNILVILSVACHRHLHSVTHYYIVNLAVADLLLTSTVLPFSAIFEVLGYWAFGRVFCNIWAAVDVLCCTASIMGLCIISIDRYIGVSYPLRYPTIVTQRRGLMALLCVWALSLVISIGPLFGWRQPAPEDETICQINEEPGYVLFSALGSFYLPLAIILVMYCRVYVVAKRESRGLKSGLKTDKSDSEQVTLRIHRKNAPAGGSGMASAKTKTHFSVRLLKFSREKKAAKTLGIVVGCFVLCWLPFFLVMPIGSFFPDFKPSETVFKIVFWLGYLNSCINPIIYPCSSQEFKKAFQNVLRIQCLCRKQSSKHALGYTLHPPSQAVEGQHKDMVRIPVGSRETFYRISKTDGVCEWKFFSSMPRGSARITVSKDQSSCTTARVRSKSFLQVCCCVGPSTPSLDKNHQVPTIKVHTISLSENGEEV
As to the kind of experiment: Displacement of [3H]prazosin from human adrenergic alpha1A expressed in CHO cells. Format: cell-based. A digest of the protocol: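 Membranes (30 µg protein) from CHO cells stably expressing each cloned human α1 subtype, labelled with [3H]prazosin. Nonspecific binding with 10 µM phentolamine. Stopped with ice-cold Tris–HCl and filtration on 0.2% polyethyleneimine-treated glass-fibre filters. Ki from IC50 by Cheng–Prusoff, nonlinear fitting. Mean ± SE of 2–3 experiments in triplicate.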

Assay [4] has as its target T4, 5-hydroxytryptamine receptor 1A (Homo sapiens, UniProt P08908).
T4 sequence (P08908 whole entry): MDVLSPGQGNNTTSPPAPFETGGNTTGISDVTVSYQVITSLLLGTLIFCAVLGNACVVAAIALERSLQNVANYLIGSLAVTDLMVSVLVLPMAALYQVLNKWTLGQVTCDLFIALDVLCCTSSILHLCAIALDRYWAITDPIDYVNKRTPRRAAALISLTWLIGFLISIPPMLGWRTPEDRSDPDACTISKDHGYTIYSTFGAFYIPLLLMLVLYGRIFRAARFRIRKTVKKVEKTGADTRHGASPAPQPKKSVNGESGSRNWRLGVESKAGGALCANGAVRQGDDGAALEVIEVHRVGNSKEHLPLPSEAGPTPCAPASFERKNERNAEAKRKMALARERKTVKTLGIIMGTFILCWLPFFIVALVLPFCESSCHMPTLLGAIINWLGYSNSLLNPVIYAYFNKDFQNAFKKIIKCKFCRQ
Put plainly: Displacement of [3H]8-OH-DPAT from human adrenergic 5HT1A expressed in human HeLa cells. It counts as cell-based. In a few lines: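 HeLa cells stably carrying human 5-HT1A clone G-21, grown in DMEM with 10% FCS. Membranes in 50 mM Tris–HCl pH 7.4, 2.5 mM MgCl2, 10 µM pargyline, with 0.7–1.4 nM [3H]8-OH-DPAT for 30 min at 30 °C. Nonspecific binding with 10 µM 5-HT. Filtration stop. Ki by Cheng–Prusoff. Mean ± SE of 2–3 experiments in triplicate.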
On the technique in general: Displacement assays read how much labelled ligand stays bound in the presence of the test substance.

Assay [5] concerns the target T5, Alpha-1B adrenergic receptor (Rattus norvegicus) (UniProt P15823).
T5 sequence (whole entry): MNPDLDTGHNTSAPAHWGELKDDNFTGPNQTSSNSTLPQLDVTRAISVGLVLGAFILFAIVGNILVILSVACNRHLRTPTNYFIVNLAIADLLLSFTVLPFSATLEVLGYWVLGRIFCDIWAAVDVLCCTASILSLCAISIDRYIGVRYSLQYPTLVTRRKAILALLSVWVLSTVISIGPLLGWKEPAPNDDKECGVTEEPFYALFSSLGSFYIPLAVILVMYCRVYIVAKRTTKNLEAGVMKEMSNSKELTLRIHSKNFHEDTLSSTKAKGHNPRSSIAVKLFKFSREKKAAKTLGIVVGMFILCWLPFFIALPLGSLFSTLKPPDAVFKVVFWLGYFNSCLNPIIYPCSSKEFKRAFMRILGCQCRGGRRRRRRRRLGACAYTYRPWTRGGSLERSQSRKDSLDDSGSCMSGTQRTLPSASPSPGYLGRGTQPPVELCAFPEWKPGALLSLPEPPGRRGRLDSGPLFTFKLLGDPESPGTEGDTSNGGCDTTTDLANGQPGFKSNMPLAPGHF
Put plainly: Antagonist activity at adrenergic Alpha-1B receptor in Wistar rat spleen assessed as inhibition of […]-indcuced contraction. Format: functional, tissue-based.

As usually defined, the pKb is the Kb on a negative log10 scale, so that one unit is a factor of ten. As usually defined, the Ki is the equilibrium dissociation constant of an inhibitor or competing ligand from its target.

On to `COc1cccc([N+](=O)[O-])c1OCCNCCOc1ccccc1OCc1ccccc1`, for which the pKb in assay [1] stood at 8.41; in assay [2], 8.92; in assay [5], 8.19. Further, the Ki in assay [3] was 1.12 nM; in assay [4], 15.8 nM.

With `COc1cccc(OC)c1CCCNCCOc1ccccc1OCc1ccccc1`, the results for the pKb in assay [1], in assay [2] and in assay [5] were 7.8, 8.12 and 7.34, respectively. Further, the Ki in assay [3] is 9.77 nM; in assay [4], 2.51 nM.

`COc1ccccc1OCCNCCOc1ccccc1OCc1ccccc1`: the pKb in assay [1] was determined as 7.95; in assay [2], 8.08; in assay [5], 7.89. Also, the figures for the Ki in assay [3] and in assay [4] were 3.16 nM and 2.51 nM, respectively.

With `c1ccc(COc2ccccc2OCCNCCOc2ccccc2)cc1`, the values for the pKb in assay [1], in assay [2] and in assay [5] were 7.65, 7.32 and 7.74, respectively. Moreover, the Ki in assay [3] was 10 nM; in assay [4] it was 7.94 nM.

As to `COc1cccc(C)c1OCCNCCOc1ccccc1OCc1ccccc1`, the pKb was 8.35 in assay [1], 8.36 in assay [2] and 7.91 in assay [5]. Moreover, the Ki in assay [3] is 2.51 nM; in assay [4], 3.98 nM.

Take `Cc1cccc(C)c1OCCNCCOc1ccccc1OCc1ccccc1`: the pKb in assay [1] worked out at 7.33; in assay [2], 7.59; in assay [5], 7.78. The Ki in assay [3] is 7.94 nM; in assay [4], 15.8 nM.

For the compound `COc1cccc(OC)c1[S+]([O-])CCNCCOc1ccccc1OCc1ccccc1` (stereo not given), the figures for the pKb in assay [1], in assay [2] and in assay [5] were 7.95, 7.49 and 7.65, respectively. Also, the Ki was 20 nM in assay [3] and 3.16 nM in assay [4].

With `COc1cccc(OC)c1SCCNCCOc1ccccc1OCc1ccccc1`, the pKb in assay [1] was found to be 8.74; in assay [2] it was 9.47; in assay [5], 8.57. Besides, the Ki in assay [3] is 3.16 nM; in assay [4], 15.8 nM.

Regarding `CCOc1cccc(OCC)c1OCCNCCOc1ccccc1OCc1ccccc1`, the results for the pKb in assay [1], in assay [2] and in assay [5] were 7.92, 8.03 and 8.57, respectively. The Ki was 3.16 nM in assay [3] and 31.6 nM in assay [4].

With `Clc1cccc(Cl)c1OCCNCCOc1ccccc1OCc1ccccc1`, the pKb in assay [1] is 6.57; in assay [2], 8.02; in assay [5] it was 7.75. Moreover, the Ki in assay [3] is 6.31 nM; in assay [4], 31.6 nM.

Turning to `COc1cccc(Cl)c1OCCNCCOc1ccccc1OCc1ccccc1`, the pKb in assay [1] stood at 8.16; in assay [2], 8.74; in assay [5], 7.84. The Ki in assay [3] was 2.51 nM; in assay [4], 31.6 nM.

For the compound `CCOc1ccccc1OCCNCCOc1ccccc1OCc1ccccc1`, the values for the pKb in assay [1], in assay [2] and in assay [5] were 8.03, 8.35 and 7.94, respectively. The Ki is 2 nM in assay [3] and 5.01 nM in assay [4].

Consider `Oc1cccc(O)c1OCCNCCOc1ccccc1OCc1ccccc1`, for which the negative-log Kb (pKb) in assay [1] was determined as 7.44; in assay [2], 7.44; in assay [5] it was 7.02. Moreover, the Ki in assay [3] was 5.01 nM; in assay [4] it was 12.6 nM.
